The values that follow come from ChEMBL document CHEMBL3120087, “3D QSAR studies based in silico screening of 4,5,6-triphenyl-1,2,3,4-tetrahydropyrimidine analogs for anti-inflammatory activity” (2014).

The subject of experiment [1] is Rattus norvegicus. Description: Antiinflammatory activity in rat assessed as reduction of paw edema. Format: functional. An outline of the steps: (§1)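 Albino rats of either sex (150–200 g), six per group, fasted 12 h with water only. […] Paw volume measured by plethysmometer immediately (initial) and then hourly to 4 h. Mean paw volume ± SEM reported with % inhibition of edema versus control.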

Experiment [2] has as its system Rattus norvegicus. Description: Antiinflammatory activity in albino rat assessed as inhibition of carrageenan-induced paw edema at 20 mg/kg, po administered 1 hr prior to carrageenan challenge measured after 2 hrs relative to vehicle-treated control. The format is functional. An outline of the steps:
as §1

The subject of experiment [3] is Rattus norvegicus. Description: Antiinflammatory activity in albino rat assessed as inhibition of carrageenan-induced paw edema at 20 mg/kg, po administered 1 hr prior to carrageenan challenge measured after 3 hrs relative to vehicle-treated control. Format: functional. A digest of the protocol: as §1
A general note: In the carrageenan paw model, swelling and tenderness develop within hours.

In experiment [4] the test system is Rattus norvegicus. Description: Antiinflammatory activity in albino rat assessed as inhibition of carrageenan-induced paw edema at 20 mg/kg, po administered 1 hr prior to carrageenan challenge measured after 1 hr relative to vehicle-treated control. The format is functional. A digest of the protocol: as §1
Experiment [5] has as its system Rattus norvegicus. Description: Antiinflammatory activity in albino rat assessed as inhibition of carrageenan-induced paw edema at 20 mg/kg, po administered 1 hr prior to carrageenan challenge measured after 4 hrs relative to vehicle-treated control. Format: functional. An outline of the steps: as §1
In experiment [6] the target is T1, Prostaglandin G/H synthase 1 (Ovis aries) (UniProt P05979).
T1 sequence (whole entry): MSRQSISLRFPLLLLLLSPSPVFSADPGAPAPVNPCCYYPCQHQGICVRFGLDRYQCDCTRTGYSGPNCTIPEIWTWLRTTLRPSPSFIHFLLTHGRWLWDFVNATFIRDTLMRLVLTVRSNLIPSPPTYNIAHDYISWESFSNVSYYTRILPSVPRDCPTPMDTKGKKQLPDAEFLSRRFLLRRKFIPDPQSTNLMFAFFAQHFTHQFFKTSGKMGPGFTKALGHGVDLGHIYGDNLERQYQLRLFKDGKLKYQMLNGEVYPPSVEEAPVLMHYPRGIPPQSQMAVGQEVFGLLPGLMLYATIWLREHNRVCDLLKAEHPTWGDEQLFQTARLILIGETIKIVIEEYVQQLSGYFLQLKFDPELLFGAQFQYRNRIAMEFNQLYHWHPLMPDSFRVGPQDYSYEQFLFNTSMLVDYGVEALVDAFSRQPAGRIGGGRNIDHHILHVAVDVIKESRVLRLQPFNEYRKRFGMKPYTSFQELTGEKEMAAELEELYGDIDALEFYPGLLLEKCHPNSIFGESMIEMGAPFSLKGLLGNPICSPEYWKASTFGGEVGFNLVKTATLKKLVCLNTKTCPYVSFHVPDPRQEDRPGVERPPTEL
Description: Inhibition of ovine COX1 using TMPD as substrate at 20 uM incubated for 5 mins prior to substrate addition measured after 5 mins by colorimetry. A digest of the protocol: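 Colorimetric COX assay using peroxidase activity of ovine cyclooxygenase to oxidize TMPD. Assay mixture mixed and incubated at 25 °C for 5 min. Enzyme activity read as absorbance at 590 nm.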

Experiment [7] has as its system Rattus norvegicus. Description: Antiinflammatory activity in albino rat assessed as inhibition of carrageenan-induced paw edema at 20 mg/kg, po administered 1 hr prior to carrageenan challenge measured after 24 hrs relative to vehicle-treated control. Format: functional.

Structures are written as SMILES.

Turning to `Cc1ccc(C2=C(CC(=O)O)C(c3ccccc3)NC(=N)N2)cc1` (configuration not stated), in the experiment on Rattus norvegicus [1], the “log(activity)” value is 0.82.
On the same count and under the same terms, the result for `COc1ccc(C2NC(=N)NC(c3ccc(Cl)cc3)=C2CC(=O)O)cc1` (configuration not stated) reads 0.92; that for `O=C(O)CC1=C(c2ccc(Cl)cc2)N=C(S)NC1c1ccc(Cl)cc1` (configuration not stated), 0.82; that for `O=C(O)CC1=C(c2ccccc2)N=C(S)NC1c1ccc(Cl)cc1` (configuration not stated), 0.88.
Still for that read-out and setting: for `Cc1ccc(C2=C(CC(=O)O)C(c3ccco3)NC(S)=N2)cc1` (configuration not stated) the value was 0.31.
Same read-out and setting: the result for `Cc1ccc(C2=C(CC(=O)O)C(c3cccs3)NC(S)=N2)cc1` (configuration not stated) reads 0.28.
As for `COc1ccc(C2NC(=N)NC(c3ccccc3)=C2CC(=O)O)cc1` (configuration not stated), the “log(activity)” value in the experiment with Rattus norvegicus [1] was 0.82.
Regarding `Cc1ccc(C2=C(CC(=O)O)C(c3cccnc3)NC(=N)N2)cc1` (configuration not stated), the “log(activity)” value in the experiment with Rattus norvegicus [1] was found to be 0.58.
Still for that read-out and setting: for `O=C(O)CC1=C(c2ccccc2)N=C(S)NC1c1cccnc1` (configuration not stated) the value was 0.46; for `Cc1ccc(C2=C(CC(=O)O)C(c3ccc(Cl)cc3)NC(=N)N2)cc1` (configuration not stated), 0.68; for `Cc1ccc(C2=C(CC(=O)O)C(c3cccs3)NC(=N)N2)cc1` (configuration not stated), 0.64.
As to `N=C1NC(c2ccc(Cl)cc2)=C(CC(=O)O)C(c2cccnc2)N1` (configuration not stated), in the experiment on Rattus norvegicus [1], the “log(activity)” value worked out at 0.54.
For the molecule `CS(=O)(=O)c1ccc(C2=C(c3ccccc3)C(c3ccccc3)NC(=S)N2)cc1` (configuration not stated), the inhibition in vivo (usually how much of the control response was suppressed) at 20 mg/kg came out at 30.9% in the experiment with Rattus norvegicus [2], 43.1% in the experiment with Rattus norvegicus [3], 46.9% with Rattus norvegicus [4] and 18.4% with Rattus norvegicus [5].
The matching figures for `CN(C)c1ccc(C2NC(=O)NC(c3ccc(Cl)cc3)=C2c2ccc(S(C)(=O)=O)cc2)cc1` (configuration not stated): 27.6%, 28.9%, 18% and 16.1%.
Consider `COc1ccc(C2NC(=O)NC(c3ccc(S(C)(=O)=O)cc3)=C2c2ccccc2)c(OC)c1` (configuration not stated), for which the inhibition in vivo at 20 mg/kg with Rattus norvegicus [2] came to 28.1%; in the experiment on Rattus norvegicus [3], 39.1%; in the experiment with Rattus norvegicus [4] it was 21.6%.
On to `COc1ccc(C2NC(=N)NC(c3ccc(C)cc3)=C2CC(=O)O)cc1` (configuration not stated), for which the “log(activity)” value in the experiment with Rattus norvegicus [1] was determined as 0.88.
As for `N=C1NC(c2ccccc2)=C(CC(=O)O)C(c2cccnc2)N1` (configuration not stated), the “log(activity)” value in the experiment on Rattus norvegicus [1] is reported as 0.3.
Regarding `CN(C)c1ccc(C2NC(=O)NC(c3ccc(S(C)(=O)=O)cc3)=C2c2ccccc2)cc1` (configuration not stated), the inhibition in vivo at 20 mg/kg in the experiment with Rattus norvegicus [2] amounted to 41.4%; in the experiment with Rattus norvegicus [3], 26.9%; in the experiment with Rattus norvegicus [4] it was 46.9%; with Rattus norvegicus [5] it was 9.52%. Further, the inhibition – broadly, how much of the control response was suppressed – in experiment [6] is 2.36%.
As for `Cc1ccc(-c2cc(C(F)(F)F)nn2-c2ccc(S(N)(=O)=O)cc2)cc1` [CELECOXIB], the inhibition in vivo at 20 mg/kg in the experiment with Rattus norvegicus [2] is 41.9%; in the experiment with Rattus norvegicus [3], 32.5%; in the experiment on Rattus norvegicus [7] it was 6.49%; with Rattus norvegicus [4], 48.2%; in the experiment with Rattus norvegicus [5], 17.9%.
As for `COc1ccc(C2NC(S)=NC(c3ccc(C)cc3)=C2CC(=O)O)cc1` (configuration not stated), the “log(activity)” value in the experiment with Rattus norvegicus [1] is 0.96.
The same measure, in the same setting: for `O=C(O)CC1=C(c2ccc(Cl)cc2)N=C(S)NC1c1ccco1` (configuration not stated) the value was 0.24; for `O=C(O)CC1=C(c2ccc(Cl)cc2)N=C(S)NC1c1ccccc1` (configuration not stated), 0.65.
On the same count and under the same terms, for `Cc1ccc(C2=C(CC(=O)O)C(c3ccco3)NC(=N)N2)cc1` (configuration not stated) the value was 0.54; for `N=C1NC(c2ccc(Cl)cc2)=C(CC(=O)O)C(c2cccs2)N1` (configuration not stated), 0.64; for `Cc1ccc(C2=C(CC(=O)O)C(c3ccc(Cl)cc3)NC(S)=N2)cc1` (configuration not stated), 0.72.
Consider `COc1ccc(OC)c(C2NC(=O)NC(c3ccc(S(C)(=O)=O)cc3)=C2c2ccccc2)c1` (configuration not stated), for which the inhibition in vivo at 20 mg/kg was 19.1% in the experiment with Rattus norvegicus [2], 24.4% with Rattus norvegicus [3], 35.6% with Rattus norvegicus [4] and 17.3% in the experiment on Rattus norvegicus [5].
In the case of `N=C1NC(c2ccccc2)=C(CC(=O)O)C(c2ccc(Cl)cc2)N1` (configuration not stated), the “log(activity)” value with Rattus norvegicus [1] came out at 0.64.
As to `N=C1NC(c2ccccc2)=C(CC(=O)O)C(c2cccs2)N1` (configuration not stated), the “log(activity)” value in the experiment on Rattus norvegicus [1] worked out at 0.51.
For the molecule `O=C(O)CC1=C(c2ccc(Cl)cc2)N=C(S)NC1c1cccnc1` (configuration not stated), the “log(activity)” value in the experiment on Rattus norvegicus [1] came out at 0.35.
In the case of `COc1ccc(C2NC(=S)NC(c3ccc(S(C)(=O)=O)cc3)=C2c2ccccc2)c(OC)c1` (configuration not stated), the inhibition in vivo at 20 mg/kg in the experiment with Rattus norvegicus [2] came to 26.7%; in the experiment on Rattus norvegicus [3], 10.2%; with Rattus norvegicus [4], 15.3%.
For the molecule `COc1ccc(C2NC(=N)NC(c3ccc(S(C)(=O)=O)cc3)=C2c2ccccc2)cc1OC` (configuration not stated), the inhibition in vivo at 20 mg/kg in the experiment with Rattus norvegicus [2] came to 18.6%; in the experiment with Rattus norvegicus [3], 37.1%; in the experiment with Rattus norvegicus [7], 3.9%; in the experiment on Rattus norvegicus [4] it was 24.8%; in the experiment on Rattus norvegicus [5] it was 11.3%.
For `COc1ccc(OC)c(C2NC(=O)NC(c3ccc(Cl)cc3)=C2c2ccc(S(N)(=O)=O)cc2)c1` (configuration not stated), the inhibition in vivo at 20 mg/kg in the experiment on Rattus norvegicus [2] was 28.1%; in the experiment on Rattus norvegicus [3] it was 24.4%; in the experiment with Rattus norvegicus [4], 18%; with Rattus norvegicus [5], 14.3%.
For `N=C1NC(c2ccc(Cl)cc2)=C(CC(=O)O)C(c2ccco2)N1` (configuration not stated), in the experiment with Rattus norvegicus [1], the “log(activity)” value came to 0.56.
Still for that read-out and setting: the result for `O=C(O)CC1=C(c2ccc(Cl)cc2)N=C(S)NC1c1cccs1` (configuration not stated) reads 0.54.
Turning to `COc1ccc(C2NC(=N)NC(c3ccc(Cl)cc3)=C2c2ccc(S(C)(=O)=O)cc2)cc1` (configuration not stated), the inhibition in vivo at 20 mg/kg with Rattus norvegicus [2] is 20.5%; with Rattus norvegicus [3], 43.6%; in the experiment with Rattus norvegicus [7], 15.6%; in the experiment on Rattus norvegicus [4] it was 30.2%; with Rattus norvegicus [5], 28.6%.
With `N=C1NC(c2ccccc2)=C(CC(=O)O)C(c2ccco2)N1` (configuration not stated), in the experiment on Rattus norvegicus [1], the “log(activity)” value turned out to be 0.55.
Take `O=C(O)CC1=C(c2ccccc2)N=C(S)NC1c1ccccc1` (configuration not stated): the “log(activity)” value in the experiment on Rattus norvegicus [1] worked out at 0.52.
The same measure, in the same setting: for `N=C1NC(c2ccccc2)=C(CC(=O)O)C(c2ccccc2)N1` (configuration not stated) the value was 0.64.
With `COc1ccc(OC)c(C2NC(=N)NC(c3ccc(S(C)(=O)=O)cc3)=C2c2ccccc2)c1` (configuration not stated), the inhibition in vivo at 20 mg/kg in the experiment on Rattus norvegicus [2] was 24.3%; in the experiment with Rattus norvegicus [3], 20.3%; with Rattus norvegicus [4], 25.2%; with Rattus norvegicus [5], 10.7%.
As for `Cc1ccc(C2=C(CC(=O)O)C(c3ccccc3)NC(S)=N2)cc1` (configuration not stated), the “log(activity)” value in the experiment on Rattus norvegicus [1] came out at 0.82.
On to `COc1ccc(C2NC(S)=NC(c3ccc(Cl)cc3)=C2CC(=O)O)cc1` (configuration not stated), for which, in the experiment with Rattus norvegicus [1], the “log(activity)” value is given as 1.02.
Same read-out and setting: for `N=C1NC(c2ccc(Cl)cc2)=C(CC(=O)O)C(c2ccc(Cl)cc2)N1` (configuration not stated) the value was 0.74.
Still for that read-out and setting: the result for `N=C1NC(c2ccc(Cl)cc2)=C(CC(=O)O)C(c2ccccc2)N1` (configuration not stated) reads 0.78; that for `O=C(O)CC1=C(c2ccccc2)N=C(S)NC1c1cccs1` (configuration not stated), 0.64; that for `COc1ccc(C2NC(S)=NC(c3ccccc3)=C2CC(=O)O)cc1` (configuration not stated), 0.92.
As to `Cc1ccc(C2=C(CC(=O)O)C(c3cccnc3)NC(S)=N2)cc1` (configuration not stated), the “log(activity)” value in the experiment on Rattus norvegicus [1] is 0.11.
Still for that read-out and setting: the result for `O=C(O)CC1=C(c2ccccc2)N=C(S)NC1c1ccco1` (configuration not stated) reads 0.57.
